# The source made the active and inactive calls. No cut-off for these calls is given here.
# Assays:
# [1] = system: SiHa; experiment: Antiproliferative activity against human SiHa cells after 48 hrs by MTT assay; assay type: functional, cell-based
# In short: (§1)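 Cells seeded at 5.0×10^3 per well and exposed to a range of compound concentrations for 48 h. MTT (2.5 mg/mL solution) was then added for 4 h, formazan was dissolved in DMSO, and OD was read at 570 nm. HL-60 was grown in RPMI-1640 with 10% FBS, the other lines in DMEM with 10% FBS, at 37 °C and 5% CO2. Triplicates; IC50 taken from mean OD versus concentration curves.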
# [2] = Binding affinity to hairpin duplex DNA (unknown origin) at 40 uM by SPR method
# In short: (§2)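 SPR: biotinylated HTG21 or hairpin DNA (200 nM) was folded in 50 mM Tris-HCl pH 7.4 with 100 mM KCl and captured to about 1,000 RU on an NLC chip against a blank reference cell. Ligand at 0.625–40 µM was injected at 25 µL/min (400 s association, 300 s dissociation) at 25 °C. The chip was regenerated with 1 M KCl and blank sensorgrams were subtracted.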
# [3] = system: HL-60; experiment: Antiproliferative activity against human HL60 cells after 48 hrs by MTT assay; assay type: functional, cell-based; conditions: HL-60, 48 h; in short: as §1
# [4] = system: HeLa; experiment: Antiproliferative activity against human HeLa cells after 48 hrs by MTT assay; assay type: functional, cell-based; in short: as §1
# [5] = system: U2OS; experiment: Antiproliferative activity against human U2OS cells after 48 hrs by MTT assay; assay type: functional, cell-based; in short: as §1
# [6] = system: A549; experiment: Antiproliferative activity against human A549 cells after 48 hrs by MTT assay; assay type: functional, cell-based; conditions: A549, 48 h; in short: as §1
# [7] = target: Quadruplex DNA; experiment: Binding affinity to HTG21 telomeric G-quadruplex DNA (unknown origin) by SPR method; assay type: nucleic-acid assay; in short: as §2
# [8] = system: Quadruplex DNA; experiment: Stabilization of F21T telomeric G-quadruplex DNA (unknown origin) assessed as change in melting temperature at 1 uM by FRET assay; assay type: nucleic-acid assay
# In short: (§3)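 FRET melting: 0.2 µM F21T or F10T (FAM/TAMRA-labelled), with or without 1.0 µM ligand, in 10 mM Tris-HCl pH 7.4 with 60 mM KCl. Excitation 470 nm, emission 530 nm, read every 1 °C from 37–99 °C at 1 °C/min with a 30 s hold. ΔTm = Tm(DNA+ligand) − Tm(DNA).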
# [9] = Stabilization of F10T hairpin duplex DNA (unknown origin) assessed as change in melting temperature at 1 uM by FRET assay; in short: as §3
# [10] = Binding affinity to hairpin duplex DNA (unknown origin) by SPR method; in short: as §2
# [11] = system: Mus musculus; experiment: Toxicity in BALB/C-nu/nu mouse xenografted with human SiHa cells assessed as decrease in body weight at 1 mg/kg, ip administered daily for 3 weeks measured everyday during compound dosing; assay type: organism-based; conditions: in vivo, 504 h
# In short: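 SiHa cells (1×10^7 per 100 µL, serum-free DMEM) were injected subcutaneously. Grown tumors were divided into pieces and implanted into BALB/C-nu/nu mice. Caliper volume (1/2 × L × W²) and body weight were recorded daily; tumors were weighed at the end.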
Compound,IC50 [1],Activity [2],IC50 [3],IC50 [4],IC50 [5],IC50 [6],Kd [7],ΔTm [8],ΔTm [9],Kd [10],Activity [11]
CN(C)CCCNc1cc2nc(/C=C3\C(=O)Nc4cc(N5CCOCC5)c(F)cc43)[nH]c(=O)c2cc1F,> 50 µM,inactive,3.4 µM,30.1 µM,> 50 µM,> 50 µM,> 40 µM,11.9 °C,0.1 °C,–,–
CN(C)CCCN(C)c1cc2c(cc1F)/C(=C/c1nc3cc(NCCN(C)C)c(F)cc3c(=O)[nH]1)C(=O)N2,7.6 µM,inactive,5.6 µM,22.6 µM,9.2 µM,12.4 µM,14 µM,20.1 °C,0.3 °C,–,–
CCN(CC)CCCNc1cc2nc(/C=C3\C(=O)Nc4cc(N5CCN(C)CC5)c(F)cc43)[nH]c(=O)c2cc1F,7.9 µM,inactive,5.7 µM,9.6 µM,10.2 µM,6.1 µM,4.9 µM,25.3 °C,0.1 °C,–,–
CN(C)CCNc1cc2nc(/C=C3\C(=O)Nc4cc(N5CCN(C)CC5)c(F)cc43)[nH]c(=O)c2cc1F,11.4 µM,–,2.8 µM,7.7 µM,5.7 µM,6 µM,6.2 µM,22.5 °C,0.3 °C,15 µM,–
COc1cccc2c1C(=O)c1c(O)c3c(c(O)c1C2=O)C[C@@](O)(C(=O)CO)C[C@@H]3O[C@H]1C[C@H](N)[C@H](O)[C@H](C)O1 [DOXORUBICIN],–,–,–,–,–,–,–,–,–,–,Toxic
CCN(CC)CCCN1C(=O)/C(=C\c2nc3cc(N4CCN(C)CC4)c(F)cc3c(=O)[nH]2)c2ccccc21,> 50 µM,inactive,13.2 µM,> 50 µM,> 50 µM,> 50 µM,> 40 µM,5.8 °C,0.3 °C,–,–
CN(C)CCCNc1ccc2c(=O)[nH]c(/C=C3\C(=O)Nc4cc(N5CCN(C)CC5)ccc43)nc2c1,11.5 µM,inactive,4.3 µM,49 µM,14.1 µM,19 µM,> 40 µM,16.5 °C,0.1 °C,–,–
CN(C)CCCNc1cc2nc(/C=C3\C(=O)Nc4ccccc43)[nH]c(=O)c2cc1F,17.1 µM,inactive,3.2 µM,13.4 µM,18.7 µM,14.8 µM,> 40 µM,11.8 °C,0.2 °C,–,–
CN1CCN(c2ccc3c(c2)NC(=O)/C3=C\c2nc3cc(NCCN4CCCC4)c(F)cc3c(=O)[nH]2)CC1,10.9 µM,inactive,3.6 µM,17.4 µM,6.4 µM,4.1 µM,> 40 µM,18.6 °C,0.2 °C,–,–
CN(C)CCCNc1cc2nc(/C=C3/C(=O)Nc4ccccc43)n(CCCN(C)C)c(=O)c2cc1F,30.5 µM,inactive,8.2 µM,27.1 µM,28.4 µM,18.2 µM,> 40 µM,9.2 °C,0.1 °C,–,–
